In PubChem BioAssay AID624107 (Broad Institute, 2012):
The source made the active and inactive calls.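 Rule for the calls: active = fitted absorbance curve falls past 35% inhibition at a dose no higher than twice the top tested dose; inconclusive = flat fit at 30 to 70% inhibition, or poor fit; inactive = the rest.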

Key:
[1] = pyoverdine output of iron-starved P. aeruginosa PAK, dose response, PAK strain, absorbance 405 nm, dry powder (AID 624107); conditions: P. aeruginosa PAK + EDDHA, pyoverdine absorbance 405 nm, 28 h; at 100 µM (top of the series)
Summary of the method: (§1)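 System: Pseudomonas aeruginosa PAK wild-type strain, whole bacterial cells; buffer or medium: succinate M9, pH 7.0, 2 µM EDDHA; probe or stimulus: EDDHA 2 µM; compound dosing: 100 µM to 15 nM final; times: 28 h, 30 °C, humidified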

[2] = tested on: P. aeruginosa PAK + EDDHA, pyoverdine absorbance 405 nm, 28 h; experiment: as above
Summary of the method: as §1

| Compound | activity change, negative = inhibition [1] | AC35 [2] |
| --- | --- | --- |
| N#CC(c1ccc(C(F)(F)F)c(Cl)n1)c1ccccc1OC(F)(F)F (stereo unspecified) | -22.7% (inactive) | – |
| N#CC(c1ccc(F)cc1)c1cccc(C(F)(F)F)n1 (stereo unspecified) | – | 9.8 µM |
| N#CC(c1ccc(Cl)cc1)c1cccc(C(F)(F)F)n1 (stereo unspecified) | – | 3.67 µM |
| N#CC(c1ccc(Cl)cc1)c1cccc(Cl)n1 (stereo unspecified) | – | 11.8 µM |
| CCCCC(c1ccc(Cl)cc1)c1nn[nH]n1 (stereo unspecified) | -16.3% (inactive) | – |
| CCCCC(C#N)c1ccc(Cl)cc1 (stereo unspecified) | -14% (inactive) | – |
| COCCC(C#N)c1ccc(Cl)cc1 (stereo unspecified) | -7.69% (inactive) | – |
| COCCNC(C#N)c1ccc(Cl)cc1 (stereo unspecified) | -17.9% (inactive) | – |
| N#CC(c1cccc(Cl)n1)c1ccc(Cl)cc1F (stereo unspecified) | – | 5.28 µM |
| COCCOCCC(C#N)c1ccc(Cl)cc1 (stereo unspecified) | 6.79% (inactive) | – |
| CN(C)CCCC(C#N)c1ccc(Cl)cc1 (stereo unspecified) | – | > 100 µM (inactive) |
| N#CC(c1ccc(Cl)cc1)c1ncccc1Cl (stereo unspecified) | – | 22 µM |
| CCCCC(C#N)c1ccccn1 (stereo unspecified) | 3.52% (inactive) | – |
| N#CC(c1ccc(F)cc1)c1cccc(Cl)n1 (stereo unspecified) | -39.4% (inactive) | – |
| Clc1ccc(C(c2cccc(Cl)n2)c2nn[nH]n2)cc1 (stereo unspecified) | 14.5% (inactive) | – |
| N#CC(c1cccc(C(F)(F)F)n1)c1ccc(Cl)cc1F (stereo unspecified) | – | 5.42 µM |
